Laboratory results: BindingDB's records for doi:10.1021/jm970460b (University of Wisconsin-Milwaukee, 1998)

Molecular target: Gamma-aminobutyric acid receptor subunit alpha-6/beta-3/gamma-2 (Homo sapiens, UniProt Q16445+P18507+P28472)
Assay: Binding affinity measured using LtK- cell membranes expressing Gamma-aminobutyric acid A receptor alpha-6-beta-3-gamma-2
Outline: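 Cells scraped, resuspended in 10 mM KH2PO4/100 mM KCl, pH 7.4. Incubation 1 h at 4 °C to equilibrium, filtration, scintillation counting. Ki from iterative least-squares fit, mean of two determinations.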

Gamma-aminobutyric acid receptor subunit alpha-6/beta-3/gamma-2, sequence (Q16445 whole entry): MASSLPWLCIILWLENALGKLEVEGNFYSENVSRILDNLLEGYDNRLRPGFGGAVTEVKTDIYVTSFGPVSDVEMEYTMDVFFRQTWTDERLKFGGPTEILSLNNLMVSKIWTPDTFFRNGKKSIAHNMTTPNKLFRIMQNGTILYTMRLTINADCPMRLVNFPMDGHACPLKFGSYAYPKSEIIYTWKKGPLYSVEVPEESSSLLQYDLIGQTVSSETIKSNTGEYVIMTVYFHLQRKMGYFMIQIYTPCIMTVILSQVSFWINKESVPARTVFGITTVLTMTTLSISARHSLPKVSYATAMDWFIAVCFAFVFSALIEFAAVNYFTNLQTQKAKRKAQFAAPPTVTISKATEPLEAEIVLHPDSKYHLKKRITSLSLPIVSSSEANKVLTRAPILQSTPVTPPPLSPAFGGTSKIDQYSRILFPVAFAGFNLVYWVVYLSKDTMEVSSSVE
Gamma-aminobutyric acid receptor subunit alpha-6/beta-3/gamma-2, sequence (P18507 as listed by the source): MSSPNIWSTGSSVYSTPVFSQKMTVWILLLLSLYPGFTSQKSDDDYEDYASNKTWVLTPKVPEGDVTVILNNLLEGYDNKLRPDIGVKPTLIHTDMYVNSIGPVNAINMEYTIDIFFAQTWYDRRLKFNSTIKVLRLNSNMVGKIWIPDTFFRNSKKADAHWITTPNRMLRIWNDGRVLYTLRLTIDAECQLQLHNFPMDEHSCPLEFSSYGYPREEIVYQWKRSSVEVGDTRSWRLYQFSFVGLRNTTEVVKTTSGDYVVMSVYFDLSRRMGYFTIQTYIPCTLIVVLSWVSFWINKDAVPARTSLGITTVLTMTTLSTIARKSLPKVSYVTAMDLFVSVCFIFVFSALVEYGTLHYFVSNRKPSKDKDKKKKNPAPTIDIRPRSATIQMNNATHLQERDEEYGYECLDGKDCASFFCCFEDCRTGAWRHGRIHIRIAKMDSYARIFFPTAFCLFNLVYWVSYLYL
Gamma-aminobutyric acid receptor subunit alpha-6/beta-3/gamma-2, sequence (P28472 whole entry): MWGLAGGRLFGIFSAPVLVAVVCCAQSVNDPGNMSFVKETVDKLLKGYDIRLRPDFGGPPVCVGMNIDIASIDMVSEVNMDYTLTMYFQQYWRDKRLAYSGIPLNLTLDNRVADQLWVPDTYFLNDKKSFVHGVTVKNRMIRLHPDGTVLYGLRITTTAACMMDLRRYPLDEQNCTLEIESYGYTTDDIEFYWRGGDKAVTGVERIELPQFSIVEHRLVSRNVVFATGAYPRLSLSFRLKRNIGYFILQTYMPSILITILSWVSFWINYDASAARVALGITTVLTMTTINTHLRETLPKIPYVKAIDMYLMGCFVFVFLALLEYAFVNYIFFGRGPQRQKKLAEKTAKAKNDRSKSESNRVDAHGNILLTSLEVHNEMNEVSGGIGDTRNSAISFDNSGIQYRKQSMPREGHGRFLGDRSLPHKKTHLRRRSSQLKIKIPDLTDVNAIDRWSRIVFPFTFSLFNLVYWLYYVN

CCOC(=O)c1[nH]cc2nc3ccc(OCc4ccccc4)cc3c-2c1COC [6-Benzyloxy-4-methoxymethyl-9H-beta-carboline-3-carboxylic acid ethyl ester] was tested, and the Ki was > 1 µM.
